Test results as given in ChEMBL document CHEMBL1800065, “Enhanced stability and intracellular accumulation of quercetin by protection of the chemically or metabolically susceptible hydroxyl groups with a pivaloxymethyl (POM) promoiety” (J Med Chem, 2010).
Values after ≈ are worked out from the molar mass of the structure shown. Active and inactive are the calls of the source. The calls are words filed in the database; no cut-off is given here.

Tests used:
[1] = Chemical stability of the compound in buffer at pH 2 assessed as half life by HPLC analysis; assay type: physicochemical
How it was run: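 Compound incubated in pH 2.0 buffer without antioxidant stabiliser. Remaining parent followed by HPLC to derive the half-life.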

[2] = Chemical stability of the compound in PBS buffer at pH 7.4 assessed as half life by HPLC analysis; assay type: physicochemical
How it was run: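 Compound at 50 μM in PBS pH 7.4 at 37 °C, no stabilizer. Aliquots taken at 0–360 min and analysed by C-18 reverse-phase HPLC with UV detection at 340 nm and an acetonitrile/0.1% formic acid gradient. Half-life derived from the time course.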

[3] = Chemical stability of the compound in cell-free DMEM culture media assessed as half life by HPLC analysis in presence of FBS; assay type: physicochemical; conditions: cell-free DMEM culture medium with FBS
How it was run: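 50 μM in FBS-supplemented DMEM, diluted from 10 mM DMSO stock, no ascorbic acid, cell-free, 37 °C and 5% CO₂. Media sampled at time points up to 24 h and stored at −80 °C. Half-life determined by HPLC.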

DU-145 = assay: Antiproliferative activity against human DU145 cells after 24 hrs by MTT assay; assay type: functional, cell-based; conditions: DU-145, 24 h
How it was run: (§1)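 Cells seeded at 5 × 10³ per well in complete DMEM and grown 1 day at 37 °C, 5% CO₂. Compounds in DMSO diluted to 0.1–50 μM in medium, no ascorbic acid added. […] Each experiment run in triplicate and repeated three times.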

HS27 = assay: Antiproliferative activity against human HS27 cells after 24 hrs by MTT assay; assay type: cell-based; conditions: HS27, 24 h; how it was run: as §1
HCT-116 [4] = assay: Antiproliferative activity against human HCT116 cells after 24 hrs by MTT assay in presence of antioxidative stabilizer ascorbic acid; assay type: functional, cell-based
How it was run: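 HCT116 cells seeded at 5 × 10³ cells/well in complete DMEM and grown 1 day (37 °C, 5% CO₂). Compounds were dissolved in DMSO and diluted to 0.1–50 μM in medium containing ascorbic acid. Viability read by MTT after 24 h; triplicate wells, three independent repeats.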

MCF7 [5] = assay: Cell cycle arrest in human MCF7 cells assessed as decrease in accumulation at G0/G1 phase at 30 uM after 12 hrs by propidium iodide staining based flow cytometric analysis relative to quercetin; assay type: functional; set-up: scale not given: the % may be the effect or the level left
How it was run: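 MCF-7 cells seeded in 35 mm dishes at 10⁵ cells and grown 12 h at 37 °C, 5% CO₂. Treated 12 h with conjugate at 30 μM, quercetin or 1% DMSO control. Propidium iodide staining, flow cytometry, percentage of cells in each phase.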

MCF7 [6] = assay: Cell cycle arrest in human MCF7 cells assessed as increase in accumulation at S phase at 30 uM after 14 hrs by propidium iodide staining based flow cytometric analysis relative to quercetin; assay type: functional
MCF7 [7] = assay: Cell cycle arrest in human MCF7 cells assessed as increase in apoptotic cells in sub-G1 phase at 30 uM after 14 hrs by propidium iodide staining based flow cytometric analysis relative to quercetin; assay type: functional
[8] = Aqueous solubility of the compound in PBS assessed as forward light scattering by compound by microplate neplhelometric analysis; assay type: physicochemical
How it was run: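 Nephelometric solubility. DMSO stocks diluted in PBS (pH 7.4), 1% DMSO final, to 5–500 μM. Forward light scattering read in microplates to find the highest concentration free of scatter.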

[9] = Solubility of the compound in DMEM media assessed as forward light scattering by compound by microplate neplhelometric analysis; assay type: physicochemical; conditions: DMEM medium
How it was run: (§2)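 Stocks in DMSO diluted to final 5–500 μM in DMEM, with or without FBS, at 1% DMSO. Forward light scattering measured by laser microplate nephelometry; solubility limit taken from the onset of scattering.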

[10] = Solubility of the compound in cell-free DMEM media assessed as forward light scattering by compound by microplate neplhelometric analysis in presence of FBS; assay type: physicochemical; conditions: cell-free DMEM medium with FBS; how it was run: as §2
HCT-116 [11] = assay: Cellular uptake in human HCT116 cells assessed a bright fluorescence light at 5 uM after 1 hr by fluorescence microscopic analysis; assay type: ADME, cell-based; conditions: hct-116, 1 h
HCT-116 [12] = assay: Cellular uptake in human HCT116 cells assessed a bright fluorescence light at 5 uM after 12 hrs by fluorescence microscopic analysis; assay type: ADME, cell-based; conditions: hct-116, 12 h
MCF7 [13] = assay: Cellular uptake in human MCF7 cells assessed as compound remaining in culture media at 10 uM after 1 hr by HPLC-mass spectrophotometric analysis; assay type: ADME, cell-based; conditions: mcf7, 1 h
How it was run: (§3)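 Cells (MCF-7 or Huh-7) seeded at 10⁵ cells/well and grown 24 h (37 °C, 5% CO₂), then exposed to 10 μM compound. Media and washed, trypsinised, sonicated and filtered lysates analysed by HPLC at 1 and 12 h. Peaks collected and identified by MALDI-TOF MS; content given as percentage of integrated HPLC peak area.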

MCF7 [14] = assay: Cellular uptake in human MCF7 cells assessed as compound remaining in culture media at 10 uM after 12 hrs by HPLC-mass spectrophotometric analysis; assay type: ADME, cell-based; conditions: mcf7, 12 h; how it was run: as §3
MCF7 [15] = assay: Cellular uptake in human MCF7 cells assessed as compound remaining in cell lysates at 10 uM after 1 hr by HPLC-mass spectrophotometric analysis; assay type: ADME, cell-based, Lysate; conditions: mcf7, 1 h; how it was run: as §3
MCF7 [16] = assay: Cellular uptake in human MCF7 cells assessed as compound remaining in cell lysates at 10 uM after 12 hr by HPLC-mass spectrophotometric analysis; assay type: ADME, cell-based, Lysate; conditions: mcf7, 12 h; how it was run: as §3
Huh-7 [17] = assay: Cellular uptake in human HuH7 cells assessed as compound remaining in culture media at 10 uM after 1 hrs by HPLC-mass spectrophotometric analysis; assay type: ADME, cell-based; conditions: huh-7, 1 h
Huh-7 [18] = assay: Cellular uptake in human HuH7 cells assessed as compound remaining in cell lysate at 10 uM after 1 hr by HPLC-mass spectrophotometric analysis; assay type: ADME, cell-based; conditions: huh-7, 1 h
MCF7 [19] = assay: Antiproliferative activity against human MCF7 cells after 24 hrs by MTT assay; assay type: functional, cell-based; conditions: MCF7, 24 h; how it was run: as §1
HCT-116 [20] = assay: Antiproliferative activity against human HCT116 cells after 24 hrs by MTT assay; assay type: functional, cell-based; conditions: HCT-116, 24 h; how it was run: as §1
[21] = Permeability of the compound measured on donor plate of PAMPA membrane at 50 uM after 1 hr by HPLC analysis; assay type: ADME
How it was run: (§4)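 Precoated PVDF PAMPA plate warmed to room temperature for 30 min. Donor held 50 μM compound in PBS with 5% DMSO; acceptor held PBS. Assembly incubated at room temperature for 1 and 5 h. Donor and acceptor aliquots analysed by HPLC; distribution given as percentage of integrated peak area.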

[22] = Permeability of the compound measured on donor plate of PAMPA membrane at 50 uM after 5 hrs by HPLC analysis; assay type: ADME; how it was run: as §4
[23] = Permeability of the compound measured on acceptor plate of PAMPA membrane at 50 uM after 1 hr by HPLC analysis; assay type: ADME; how it was run: as §4
[24] = Permeability of the compound measured on acceptor plate of PAMPA membrane at 50 uM after 5 hrs by HPLC analysis; assay type: ADME; how it was run: as §4
HCT-116 [25] = assay: Cellular uptake in human HCT116 cells assessed a bright fluorescence light at 5 uM after 12 hr by fluorescence microscopic analysis in presence of P-glycoprotein inhibitor verapamil; assay type: ADME, cell-based; conditions: hct-116, 12 h
HCT-116 [26] = assay: Cellular uptake in human HCT116 cells assessed a bright fluorescence light at 5 uM after 12 hr by fluorescence microscopic analysis in presence of […]; assay type: ADME, cell-based; conditions: hct-116, 12 h
[27] = Chemical stability of the compound in water assessed as half life by HPLC analysis; assay type: physicochemical
[28] = Half life in blood of cancer patient at 400 mg/kg, iv by HPLC analysis; assay type: ADME, organism-based; set-up: dose 400 mg/kg, route intravenous; conditions: human
MCF7 [29] = assay: Cell cycle arrest in human MCF7 cells assessed as decrease in accumulation at G0/G1 phase at 50 uM after 12 hrs by propidium iodide staining based flow cytometric analysis relative to untreated control; assay type: functional; set-up: scale not given: the % may be the effect or the level left
MCF7 [30] = assay: Cell cycle arrest in human MCF7 cells assessed as increase in accumulation at S phase at 50 uM after 14 hrs by propidium iodide staining based flow cytometric analysis relative to untreated control; assay type: functional
Huh-7 [31] = assay: Cellular uptake in human HuH7 cells assessed as intracellular accumulation at 10 uM after 12 hrs by HPLC-mass spectrophotometric analysis; assay type: ADME, cell-based; conditions: huh-7, 12 h; how it was run: as §3
Huh-7 [32] = assay: Cellular uptake in human HuH7 cells assessed as quercetin-sulphate accumulation at 10 uM after 12 hrs by HPLC-mass spectrophotometric analysis; assay type: ADME, cell-based; conditions: huh-7, 12 h; how it was run: as §3
Huh-7 [33] = assay: Cellular uptake in human HuH7 cells assessed as methyl-quercetin accumulation at 10 uM after 12 hrs by HPLC-mass spectrophotometric analysis; assay type: ADME, cell-based; conditions: huh-7, 12 h; how it was run: as §3
MCF7 [34] = assay: Cellular uptake in human MCF7 cells assessed as formation of quercetin sulphate in cell lysates at 10 uM after 12 hrs by HPLC-mass spectrophotometric analysis; conditions: mcf7, 12 h
MCF7 [35] = assay: Cellular uptake in human MCF7 cells assessed as formation of oxidised quercetin in cell lysates at 10 uM after 12 hrs by HPLC-mass spectrophotometric analysis; conditions: mcf7, 12 h
MCF7 [36] = assay: Cellular uptake in human MCF7 cells assessed as formation of methylated quercetin in cell lysates at 10 uM after 12 hrs by HPLC-mass spectrophotometric analysis; conditions: mcf7, 12 h
MCF7 [37] = assay: Cellular uptake in human MCF7 cells assessed as formation of quercetin glucuronide in cell lysates at 10 uM after 12 hrs by HPLC-mass spectrophotometric analysis; conditions: mcf7, 12 h

SMILES | half-life [1] [h] | half-life [2] [h] | half-life [3] [h] | EC50 (DU-145) [µM] | EC50 (HS27) [µM] | Activity (HCT-116 [4]) | solubility kinetic [8] [µM] | solubility kinetic [9] [µM] | solubility kinetic [10] [µM] | Drug uptake (HCT-116 [11]) | Drug uptake (HCT-116 [12]) | Drug uptake (MCF7 [13]) [%] | Drug uptake (MCF7 [14]) [%] | Drug uptake (MCF7 [15]) [%] | EC50 (MCF7 [19]) [µM] | EC50 (HCT-116 [20]) [µM] | permeability [21] [%] | permeability [22] [%] | permeability [23] [%] | permeability [24] [%] | further results
CC(C)(C)C(=O)OCOc1cc(O)c2c(=O)c(O)c(-c3ccc(O)c(O)c3)oc2c1 | 7 | > 72 | 4 | 10 | > 100 | Active | 5 (≈ 2.08 µg/mL) | 50 (≈ 20.8 µg/mL) | 200 | Active | Active | 62 | 12 | 21 | 20 | 36 | – | – | – | – | Activity (MCF7 [5]): 10%; Activity (MCF7 [6]): 120%; Activity (MCF7 [7]): Active; Drug uptake (MCF7 [16]): 4%; Drug uptake (Huh-7 [17]): Active; Drug uptake (Huh-7 [18]): Active
CC(C)(C)C(=O)OCOc1c(-c2ccc(O)c(O)c2)oc2cc(O)cc(O)c2c1=O | 20 | > 72 | 52 | > 100 | > 100 | – | 100 (≈ 41.6 µg/mL) | 100 (≈ 41.6 µg/mL) | > 400 | Not Active | Not Active | – | – | – | > 100 | > 100 | 87 | 74 | 0 | 0 | Drug uptake (HCT-116 [25]): Not Active; Drug uptake (HCT-116 [26]): Not Active
O=C(O)CNC(=O)Oc1cc(-c2oc3cc(O)cc(O)c3c(=O)c2O)ccc1O [QC-12] | 3 | 10 | 0.8 | – | – | – | > 400 | > 400 | > 400 | – | – | – | – | – | – | – | 6 | 18 | 55 | 40 | half-life [27]: 16.9 h; half-life [28]: 0.39 h
O=c1c(O)c(-c2ccc(O)c(O)c2)oc2cc(O)cc(O)c12 [QUERCETIN] | 7 | 10 | < 0.5 | > 100 | > 100 | inactive | 100 (≈ 30.2 µg/mL) | – | – | Active | Not Active | 5 | 5 | 7 | > 100 | > 100 | 45 | 8 | 16 | 6 | Activity (MCF7 [29]): 21%; Activity (MCF7 [30]): 78%; Drug uptake (MCF7 [16]): 17%; Drug uptake (Huh-7 [31]): Not Active; Drug uptake (Huh-7 [32]): < 5%; Drug uptake (Huh-7 [33]): < 5%; Drug uptake (MCF7 [34]): Active; Drug uptake (MCF7 [35]): Active; Drug uptake (MCF7 [36]): Active; Drug uptake (MCF7 [37]): Active
